# Experimental data published in ChEMBL document CHEMBL5257027 (Eur J Med Chem, 2016).
# Key:
# [1] = test system: PC-3; assay: Antiproliferative activity against human PC-3 cells assessed as reduction in cell growth; format: functional
# Outline: (§1)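 NCI five-dose testing across the 58-line panel gives GI50, TGI and LC50 for each line. Subpanel lines report mean GI50 for each of the nine cancer types.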
# [2] = test system: PC-3; assay: Antiproliferative activity against human PC-3 cells assessed as total growth inhibition; format: functional; outline: as §1
# [3] = test system: NCI/ADR-RES; assay: Antiproliferative activity against human NCI/ADR-RES cells assessed as reduction in cell growth; format: functional; outline: as §1
# [4] = test system: MDA-MB-468; assay: Antiproliferative activity against human MDA-MB-468 cells assessed as reduction in cell growth; format: functional; outline: as §1
# [5] = test system: MDA-MB-468; assay: Antiproliferative activity against human MDA-MB-468 cells assessed as total growth inhibition; format: functional; outline: as §1
# [6] = test system: SNB-75; assay: Antiproliferative activity against human SNB-75 cells assessed as total growth inhibition; format: functional; outline: as §1
# [7] = test system: COLO 205; assay: Antiproliferative activity against human COLO 205 cells assessed as reduction in cell growth; format: functional; outline: as §1
# [8] = biological target: Epidermal growth factor receptor (Homo sapiens) (UniProt P00533); assay: Inhibition of EGFR (unknown origin) at 10 uM using […] as substrate incubated for 40 mins in presence of [gamma33P]ATP by scintillation counting based hotspot kinase assay relative to control
# Chain of Epidermal growth factor receptor (Homo sapiens) (P00533 whole entry): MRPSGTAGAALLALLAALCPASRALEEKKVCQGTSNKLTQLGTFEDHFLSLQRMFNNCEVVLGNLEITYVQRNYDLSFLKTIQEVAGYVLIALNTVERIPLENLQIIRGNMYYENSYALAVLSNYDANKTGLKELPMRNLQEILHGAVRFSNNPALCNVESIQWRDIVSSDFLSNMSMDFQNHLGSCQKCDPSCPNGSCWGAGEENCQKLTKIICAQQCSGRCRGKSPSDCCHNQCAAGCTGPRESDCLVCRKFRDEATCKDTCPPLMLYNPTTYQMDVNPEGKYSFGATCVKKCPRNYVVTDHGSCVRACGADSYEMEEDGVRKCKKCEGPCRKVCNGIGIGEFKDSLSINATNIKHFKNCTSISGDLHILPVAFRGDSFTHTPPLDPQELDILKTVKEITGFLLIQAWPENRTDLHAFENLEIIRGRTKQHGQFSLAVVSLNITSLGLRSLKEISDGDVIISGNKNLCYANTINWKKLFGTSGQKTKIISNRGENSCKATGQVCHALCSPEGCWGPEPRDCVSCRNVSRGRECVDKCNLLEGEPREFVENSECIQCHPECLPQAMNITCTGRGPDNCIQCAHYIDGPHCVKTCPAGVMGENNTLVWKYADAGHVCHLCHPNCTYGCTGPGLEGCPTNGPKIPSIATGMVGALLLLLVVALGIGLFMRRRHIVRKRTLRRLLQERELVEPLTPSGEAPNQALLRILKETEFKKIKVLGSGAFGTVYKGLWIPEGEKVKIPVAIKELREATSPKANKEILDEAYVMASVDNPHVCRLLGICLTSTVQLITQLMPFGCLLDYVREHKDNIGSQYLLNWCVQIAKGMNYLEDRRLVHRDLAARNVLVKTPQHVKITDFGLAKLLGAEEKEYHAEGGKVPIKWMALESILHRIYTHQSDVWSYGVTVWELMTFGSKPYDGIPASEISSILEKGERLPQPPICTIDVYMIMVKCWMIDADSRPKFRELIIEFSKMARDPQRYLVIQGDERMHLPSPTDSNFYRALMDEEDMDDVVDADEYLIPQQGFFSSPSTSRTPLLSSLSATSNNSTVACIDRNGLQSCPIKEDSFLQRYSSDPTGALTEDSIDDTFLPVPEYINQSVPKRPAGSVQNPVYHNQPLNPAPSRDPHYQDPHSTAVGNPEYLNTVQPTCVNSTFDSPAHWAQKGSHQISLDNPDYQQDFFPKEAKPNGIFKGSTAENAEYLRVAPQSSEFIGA
# [9] = test system: Panel leukemia (Carcinoma cell lines); assay: Antiproliferative activity against human Panel leukemia (5 Carcinoma cell lines) assessed as reduction in mean cell growth; format: functional; outline: as §1
# [10] = test system: SNB-75; assay: Antiproliferative activity against human SNB-75 cells assessed as reduction in cell growth; format: functional; outline: as §1
# [11] = biological target: RAF proto-oncogene serine/threonine-protein kinase (Homo sapiens, UniProt P04049); assay: Inhibition of RAF1 (unknown origin) at 10 uM using […] as substrate incubated for 40 mins in presence of [gamma33P]ATP by scintillation counting based hotspot kinase assay relative to control
# Chain of RAF proto-oncogene serine/threonine-protein kinase (P04049 whole entry): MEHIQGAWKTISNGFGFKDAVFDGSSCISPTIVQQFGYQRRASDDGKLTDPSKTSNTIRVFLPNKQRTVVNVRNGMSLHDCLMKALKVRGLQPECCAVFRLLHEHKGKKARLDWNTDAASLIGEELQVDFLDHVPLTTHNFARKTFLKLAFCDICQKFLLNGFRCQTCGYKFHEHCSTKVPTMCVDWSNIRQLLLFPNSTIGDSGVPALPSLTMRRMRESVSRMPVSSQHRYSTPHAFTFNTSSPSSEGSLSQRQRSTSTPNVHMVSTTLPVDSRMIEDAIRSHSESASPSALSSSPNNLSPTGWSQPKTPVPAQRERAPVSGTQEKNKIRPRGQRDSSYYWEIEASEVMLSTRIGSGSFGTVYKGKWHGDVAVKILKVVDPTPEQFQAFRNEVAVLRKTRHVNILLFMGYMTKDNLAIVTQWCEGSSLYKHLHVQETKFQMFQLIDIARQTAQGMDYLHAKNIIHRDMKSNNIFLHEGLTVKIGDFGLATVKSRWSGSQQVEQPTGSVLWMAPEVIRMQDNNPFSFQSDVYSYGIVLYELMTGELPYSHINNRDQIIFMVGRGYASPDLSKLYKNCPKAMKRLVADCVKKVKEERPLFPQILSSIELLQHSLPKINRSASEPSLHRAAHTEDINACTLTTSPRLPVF
# [12] = organism: Homo sapiens; assay: Inhibition of ABL […] mutant (unknown origin) at 10 uM using […] as substrate incubated for 40 mins in presence of [gamma33P]ATP by scintillation counting based hotspot kinase assay relative to control
# [13] = test system: Serine/threonine-protein kinase B-raf (Homo sapiens), P15056 [V600E]; assay: Inhibition of B-RAF V600E mutant (unknown origin) at 10 uM using […] as substrate incubated for 40 mins in presence of [gamma33P]ATP by scintillation counting based hotspot kinase assay relative to control
# Chain of Serine/threonine-protein kinase B-raf (Homo sapiens), P15056 [V600E] (P15056 whole entry V600E): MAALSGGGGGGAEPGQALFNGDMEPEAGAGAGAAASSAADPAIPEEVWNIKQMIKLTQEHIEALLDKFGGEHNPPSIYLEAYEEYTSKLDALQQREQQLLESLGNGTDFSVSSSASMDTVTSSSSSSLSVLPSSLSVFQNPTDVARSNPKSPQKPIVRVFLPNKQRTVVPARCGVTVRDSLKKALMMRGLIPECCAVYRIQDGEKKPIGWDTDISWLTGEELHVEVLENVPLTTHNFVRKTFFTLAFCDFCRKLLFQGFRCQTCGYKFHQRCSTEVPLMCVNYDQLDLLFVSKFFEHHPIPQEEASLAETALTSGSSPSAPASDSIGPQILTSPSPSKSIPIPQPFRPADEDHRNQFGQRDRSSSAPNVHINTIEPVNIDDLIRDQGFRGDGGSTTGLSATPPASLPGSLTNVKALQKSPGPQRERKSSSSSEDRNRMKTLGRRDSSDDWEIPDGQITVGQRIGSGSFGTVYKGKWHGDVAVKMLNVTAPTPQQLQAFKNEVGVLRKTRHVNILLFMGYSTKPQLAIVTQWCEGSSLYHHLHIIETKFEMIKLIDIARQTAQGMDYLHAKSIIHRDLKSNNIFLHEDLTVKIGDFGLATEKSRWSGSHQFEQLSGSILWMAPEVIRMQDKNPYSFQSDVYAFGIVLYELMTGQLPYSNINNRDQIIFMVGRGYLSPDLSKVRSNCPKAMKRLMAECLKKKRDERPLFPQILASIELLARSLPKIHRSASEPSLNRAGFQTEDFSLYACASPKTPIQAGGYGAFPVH
# [14] = test system: NCI/ADR-RES; assay: Cytotoxicity against human NCI/ADR-RES cells; format: functional
# Outline: (§2)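 Run in the US NCI 58-cell-line screen covering nine cancer types (leukemia, NSCLC, colon, CNS, melanoma, ovarian, renal, prostate, breast). Five-dose mode gave GI50, TGI and LC50 values for each cell line. In the single-dose pre-screen, % inhibition was taken as 100 minus growth percentage.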
# [15] = Antiproliferative activity against human Panel non-small cell lung cancer (8 Carcinoma cell lines) assessed as reduction in mean cell growth; format: functional; conditions: Non-small cell lung cancer cell line; outline: as §1
# [16] = test system: SNB-75; assay: Cytotoxicity against human SNB-75 cells; format: functional; conditions: read-out: LC50 (the source's name); outline: as §2
# [17] = test system: Panel ovarian (Carcinoma cell lines); assay: Antiproliferative activity against human Panel ovarian (7 Carcinoma cell lines) assessed as reduction in mean cell growth; format: functional; outline: as §1
# [18] = test system: SK-MEL-5; assay: Cytotoxicity against human SK-MEL-5 cells; format: functional; outline: as §2
# [19] = test system: K562; assay: Cytotoxicity against human k562 cells; format: functional; conditions: read-out: LC50 (the source's name); outline: as §2
# [20] = test system: COLO 205; assay: Cytotoxicity against human COLO 205 cells; format: functional; outline: as §2
# [21] = test system: HCT-15; assay: Antiproliferative activity against human HCT-15 cells assessed as reduction in cell growth; format: functional; outline: as §1
# [22] = biological target: Mitogen-activated protein kinase 14 (Homo sapiens) (UniProt Q16539); assay: Inhibition of MAPK14 (p38 alpha) (unknown origin) at 10 uM using […] as substrate incubated for 40 mins in presence of [gamma33P]ATP by scintillation counting based hotspot kinase assay relative to control
# Chain of Mitogen-activated protein kinase 14 (Homo sapiens) (Q16539 whole entry): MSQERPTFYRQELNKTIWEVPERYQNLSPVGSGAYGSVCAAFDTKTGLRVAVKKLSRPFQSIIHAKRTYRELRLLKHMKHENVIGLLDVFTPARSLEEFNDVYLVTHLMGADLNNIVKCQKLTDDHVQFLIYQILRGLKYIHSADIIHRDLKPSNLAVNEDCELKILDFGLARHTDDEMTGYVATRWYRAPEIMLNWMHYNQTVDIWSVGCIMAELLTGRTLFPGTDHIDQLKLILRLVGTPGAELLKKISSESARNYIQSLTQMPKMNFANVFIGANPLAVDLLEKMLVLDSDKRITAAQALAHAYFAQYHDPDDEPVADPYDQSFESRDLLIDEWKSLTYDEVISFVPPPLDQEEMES
# [23] = test system: HCT-15; assay: Cytotoxicity against human HCT-15 cells; format: functional; conditions: read-out: LC50 (the source's name); outline: as §2
# [24] = test system: Panel renal (Carcinoma cell lines); assay: Antiproliferative activity against human Panel renal (8 Carcinoma cell lines) assessed as reduction in mean cell growth; format: functional; outline: as §1
# [25] = test system: K562; assay: Antiproliferative activity against human K562 cells assessed as reduction in cell growth; format: functional; outline: as §1
# [26] = test system: Panel prostate (Carcinoma cell lines); assay: Antiproliferative activity against human Panel prostate (2 Carcinoma cell lines) assessed as reduction in mean cell growth; format: functional; outline: as §1
# [27] = biological target: Tyrosine-protein kinase ABL1 (Homo sapiens) (UniProt P00519); assay: Inhibition of ABL (unknown origin) at 10 uM using […] as substrate incubated for 40 mins in presence of [gamma33P]ATP by scintillation counting based hotspot kinase assay relative to control
# Chain of Tyrosine-protein kinase ABL1 (Homo sapiens) (P00519 whole entry): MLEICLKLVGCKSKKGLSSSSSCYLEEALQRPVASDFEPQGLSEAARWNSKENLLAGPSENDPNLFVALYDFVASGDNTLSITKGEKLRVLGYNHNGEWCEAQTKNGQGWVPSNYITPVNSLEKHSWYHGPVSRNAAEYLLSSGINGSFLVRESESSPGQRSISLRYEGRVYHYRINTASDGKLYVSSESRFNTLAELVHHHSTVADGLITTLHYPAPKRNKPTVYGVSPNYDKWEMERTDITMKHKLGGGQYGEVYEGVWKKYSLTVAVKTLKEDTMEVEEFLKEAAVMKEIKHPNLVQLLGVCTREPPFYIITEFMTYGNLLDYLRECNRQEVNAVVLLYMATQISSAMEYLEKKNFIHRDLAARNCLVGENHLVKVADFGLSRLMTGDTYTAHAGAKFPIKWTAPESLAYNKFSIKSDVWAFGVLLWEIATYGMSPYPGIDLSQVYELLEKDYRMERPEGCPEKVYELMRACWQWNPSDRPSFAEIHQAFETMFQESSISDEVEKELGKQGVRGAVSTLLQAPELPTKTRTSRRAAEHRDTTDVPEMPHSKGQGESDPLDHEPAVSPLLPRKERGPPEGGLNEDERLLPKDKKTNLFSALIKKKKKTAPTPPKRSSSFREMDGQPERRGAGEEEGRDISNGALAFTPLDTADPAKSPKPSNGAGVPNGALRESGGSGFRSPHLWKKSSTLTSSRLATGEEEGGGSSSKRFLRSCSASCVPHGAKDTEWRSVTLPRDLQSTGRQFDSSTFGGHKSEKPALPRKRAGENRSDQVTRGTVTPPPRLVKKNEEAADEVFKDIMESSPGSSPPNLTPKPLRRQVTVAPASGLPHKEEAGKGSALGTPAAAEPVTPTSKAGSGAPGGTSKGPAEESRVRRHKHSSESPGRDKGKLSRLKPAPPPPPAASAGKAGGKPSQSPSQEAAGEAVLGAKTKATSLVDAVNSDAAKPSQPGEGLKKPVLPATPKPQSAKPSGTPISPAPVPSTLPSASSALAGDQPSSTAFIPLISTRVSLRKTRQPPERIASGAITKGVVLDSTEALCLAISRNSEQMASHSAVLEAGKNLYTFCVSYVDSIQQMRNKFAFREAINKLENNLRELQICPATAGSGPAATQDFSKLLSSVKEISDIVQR
# [28] = test system: RXF 393; assay: Antiproliferative activity against human RXF 393 cells assessed as total growth inhibition; format: functional; outline: as §1
# [29] = test system: HCT-15; assay: Antiproliferative activity against human HCT-15 cells assessed as total growth inhibition; format: functional; outline: as §1
# [30] = test system: RXF 393; assay: Antiproliferative activity against human RXF 393 cells assessed as reduction in cell growth; format: functional; outline: as §1
# [31] = test system: SK-MEL-5; assay: Antiproliferative activity against human SK-MEL-5 cells assessed as reduction in cell growth; format: functional; outline: as §1
# [32] = test system: Panel melanoma (Carcinoma cell lines); assay: Antiproliferative activity against human Panel melanoma (9 Carcinoma cell lines) assessed as reduction in mean cell growth; format: functional; outline: as §1
# [33] = test system: HOP-92; assay: Antiproliferative activity against human HOP-92 cells assessed as reduction in cell growth; format: functional; outline: as §1
# [34] = Antiproliferative activity against human Panel NCI-58 (58 Carcinoma cell lines) assessed as reduction in mean cell growth at 10 uM; format: functional; set-up: scale not given: the % may be the effect or the level left
# Outline: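 NCI 58-cell-line screen covering leukemia, NSCLC, colon, CNS, melanoma, ovarian, renal, prostate and breast lines. Compounds given once at […] (micromolar per the line). Percent inhibition taken as 100 minus growth percent. Panel line reports the mean over all 58 lines.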
# [35] = test system: Panel breast (Carcinoma cell lines); assay: Antiproliferative activity against human Panel breast (6 Carcinoma cell lines) assessed as reduction in mean cell growth; format: functional; outline: as §1
# [36] = test system: NCI/ADR-RES; assay: Antiproliferative activity against human NCI/ADR-RES cells assessed as total growth inhibition; format: functional; outline: as §1
# [37] = biological target: Serine/threonine-protein kinase B-raf (Homo sapiens) (UniProt P15056); assay: Inhibition of B-RAF (unknown origin) at 10 uM using […] as substrate incubated for 40 mins in presence of [gamma33P]ATP by scintillation counting based hotspot kinase assay relative to control
# Chain of Serine/threonine-protein kinase B-raf (Homo sapiens) (P15056 whole entry): as the sequence (P15056 whole entry V600E) above, with E600V counted along it
# [38] = test system: Panel colon (Carcinoma cell lines); assay: Antiproliferative activity against human Panel colon (7 Carcinoma cell lines) assessed as reduction in mean cell growth; format: functional; outline: as §1
# [39] = test system: COLO 205; assay: Antiproliferative activity against human COLO 205 cells assessed as total growth inhibition; format: functional; outline: as §1
# [40] = test system: Panel CNS (Carcinoma cell lines); assay: Antiproliferative activity against human Panel CNS (6 Carcinoma cell lines) assessed as reduction in mean cell growth; format: functional; outline: as §1
# [41] = test system: PC-3; assay: Cytotoxicity against human PC-3 cells; format: functional; outline: as §2
# [42] = test system: HOP-92; assay: Cytotoxicity against human HOP-92 cells; format: functional; outline: as §2
# [43] = test system: SK-MEL-5; assay: Antiproliferative activity against human SK-MEL-5 cells assessed as total growth inhibition; format: functional; outline: as §1
# [44] = test system: HOP-92; assay: Antiproliferative activity against human HOP-92 cells assessed as total growth inhibition; format: functional; outline: as §1
# [45] = test system: RXF 393; assay: Cytotoxicity against human RXF 393 cells; format: functional; outline: as §2
structure (smiles),measurement,setting,value
O=C(NCCCNc1cc(-c2cn(-c3ccccc3)nc2-c2cccc(O)c2)ccn1)c1ccccc1,GI50,[1],2.1 µM
same,TGI,[2],15.2 µM
same,GI50,[3],2.67 µM
same,GI50,[4],1.38 µM
same,TGI,[5],3.36 µM
same,TGI,[6],46.9 µM
same,GI50,[7],1.71 µM
same,inhibition,[8],3.72%
same,GI50,[9],1.62 µM
same,GI50,[10],1.68 µM
same,inhibition,[11],39.6%
same,inhibition,[12],9.61%
same,inhibition,[13],34.4%
same,LC50,[14],100 µM
same,GI50,[15],3.4 µM
same,CC50,[16],100 µM
same,GI50,[17],4.17 µM
same,LC50,[18],6.54 µM
same,CC50,[19],100 µM
same,LC50 (lethal concentration 50%),[20],7.88 µM
same,GI50,[21],1.51 µM
same,inhibition,[22],74.5%
same,CC50,[23],100 µM
same,GI50,[24],3.63 µM
same,GI50,[25],0.75 µM
same,GI50,[26],3.69 µM
same,inhibition,[27],16%
same,TGI,[28],6.2 µM
same,TGI,[29],5.12 µM
same,GI50,[30],1.97 µM
same,GI50,[31],1.49 µM
same,GI50,[32],2.3 µM
same,GI50,[33],1.7 µM
same,Activity,[34],>80%
same,GI50,[35],2.13 µM
same,TGI,[36],9.79 µM
same,inhibition,[37],10.8%
same,GI50,[38],2.3 µM
same,TGI,[39],3.67 µM
same,GI50,[40],3.6 µM
same,LC50,[41],100 µM
same,LC50,[42],100 µM
same,TGI,[43],3.12 µM
same,TGI,[44],24.5 µM
same,LC50,[45],100 µM
COc1cccc(-c2nn(-c3ccccc3)cc2-c2ccnc(NCCNC(=O)Nc3ccc(Cl)c(Cl)c3)c2)c1,GI50,[9],3.4 µM
same,GI50,[15],3.02 µM
same,GI50,[17],4.72 µM
same,GI50,[24],4.63 µM
same,GI50,[26],5.95 µM
same,GI50,[32],4.15 µM
same,Activity,[34],>80%
same,GI50,[35],3.35 µM
same,GI50,[38],3.73 µM
same,GI50,[40],7.19 µM
